Laboratory results from ChEMBL document CHEMBL4011638, “Semisynthetic Flavone-Derived Antimicrobials with Therapeutic Potential against Methicillin-Resistant Staphylococcus aureus (MRSA)” (J Med Chem, 2017).
Converted amounts (≈) assume the structure as drawn. The source made the active and inactive calls. The calls are words filed in the database; no cut-off is given here.

Key:
[1] = tested on: Staphylococcus aureus; assay: Antibacterial activity against methicillin-resistant Staphylococcus aureus DB57964 after 24 hrs by broth microdilution method; format: functional; details: DB57964, 24 h
Procedure, shortened: (§1)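 Broth microdilution per CLSI in cation-adjusted Mueller−Hinton broth, in tubes. Compounds dissolved in H2O or DMF, then diluted in PBS to 1000 μg/mL stocks. Serial 2-fold dilutions were made, with final DMF 2.5%. Organisms were grown on TSA at 35 °C for 20 h and adjusted to ~5× 10^5 CFU/mL. Tubes were incubated at 35 °C for 24 h. MIC was the lowest concentration with no visible growth versus control. Biological replicates.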

[2] = tested on: Staphylococcus aureus; assay: Antibacterial activity against methicillin-resistant Staphylococcus aureus ATCC 43300 after 24 hrs by broth microdilution method; format: functional; details: ATCC 43300, 24 h; procedure, shortened: as §1
[3] = tested on: Staphylococcus aureus; assay: Antibacterial activity against methicillin-sensitive Staphylococcus aureus ATCC 29213 after 24 hrs by broth microdilution method; format: functional; details: ATCC 29213, 24 h; procedure, shortened: as §1
[4] = tested on: Staphylococcus aureus; assay: Antibacterial activity against methicillin-resistant Staphylococcus aureus DB68004 after 24 hrs by broth microdilution method; format: functional; details: DB68004, 24 h; procedure, shortened: as §1
[5] = tested on: Staphylococcus aureus; assay: Antibacterial activity against methicillin-resistant Staphylococcus aureus BAA-38 after 24 hrs by broth microdilution method; format: functional; details: BAA-38, 24 h; procedure, shortened: as §1
[6] = tested on: Staphylococcus aureus; assay: Antibacterial activity against methicillin-sensitive Staphylococcus aureus DM4400R after 24 hrs by broth microdilution method; format: functional; procedure, shortened: as §1
[7] = Ratio of HC50 for New Zealand white rabbit RBC to MIC for methicillin-sensitive Staphylococcus aureus DM4583R
Procedure, shortened: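 HC50 measured on fresh New Zealand white rabbit RBCs, washed three times in PBS, at 4% v/v final. Cells were incubated with 2-fold serial dilutions (DMF final 0.5%) at 37 °C for 1 h, then centrifuged. Supernatant absorbance was read at 576 nm, with PBS as 0% and 2% Triton X-100 as 100% lysis. HC50 is the concentration lysing 50% of cells, divided by MIC from broth microdilution.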

[8] = tested on: Staphylococcus aureus; assay: Antibacterial activity against methicillin-sensitive Staphylococcus aureus DM4299 after 24 hrs by broth microdilution method; format: functional; details: DM4299, 24 h; procedure, shortened: as §1
[9] = tested on: Staphylococcus aureus; assay: Antibacterial activity against methicillin-resistant Staphylococcus aureus DB6506 after 24 hrs by broth microdilution method; format: functional; details: DB6506, 24 h; procedure, shortened: as §1
[10] = tested on: Staphylococcus aureus; assay: Antibacterial activity against methicillin-sensitive Staphylococcus aureus ATCC 29737 after 24 hrs by broth microdilution method; format: functional; details: ATCC 29737, 24 h; procedure, shortened: as §1
[11] = tested on: Staphylococcus aureus; assay: Antibacterial activity against methicillin-sensitive Staphylococcus aureus ATCC 6538 after 24 hrs by broth microdilution method; format: functional; details: ATCC 6538, 24 h; procedure, shortened: as §1
[12] = tested on: Staphylococcus aureus; assay: Antibacterial activity against methicillin-resistant Staphylococcus aureus ATCC 700699 after 24 hrs by broth microdilution method; format: functional; details: ATCC 700699, 24 h; procedure, shortened: as §1
[13] = tested on: Staphylococcus aureus; assay: Antibacterial activity against methicillin-sensitive Staphylococcus aureus DM4583R after 24 hrs by broth microdilution method; format: functional; procedure, shortened: as §1
[14] = tested on: Staphylococcus aureus; assay: Antibacterial activity against methicillin-resistant Staphylococcus aureus DM 21455 after 24 hrs by broth microdilution method; format: functional; details: DM 21455, 24 h; procedure, shortened: as §1
[15] = tested on: Staphylococcus aureus; assay: Antibacterial activity against Staphylococcus aureus DM4001R after 24 hrs by broth microdilution method; format: functional; procedure, shortened: as §1
[16] = tested on: Bacillus cereus; assay: Antibacterial activity against Bacillus cereus ATCC 11778 after 24 hrs by broth microdilution method; format: functional; details: ATCC 11778, 24 h
Procedure, shortened: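 MIC by CLSI broth microdilution in cation-adjusted Mueller–Hinton broth, tubes. Compounds in H2O or DMF, diluted in PBS to 1000 μg/mL stocks, then serial 2-fold dilutions (final DMF 2.5%). Inoculum ~5×10^5 CFU/mL from TSA plates grown 35 °C 20 h. Incubation 35 °C 24 h; MIC = no visible growth vs control. Biological replicates.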

[17] = tested on: Staphylococcus aureus; assay: Antibacterial activity against methicillin-resistant Staphylococcus aureus DM 9808R after 24 hrs by broth microdilution method; format: functional; procedure, shortened: as §1
[18] = tested on: Staphylococcus aureus; assay: Antibacterial activity against Staphylococcus aureus ATCC 29213 infected in C57BL6 mouse keratitis model assessed as log reduction in bacterial burden at 0.5 % administered 4 times daily at 2 hrs interval for 1 day; format: functional
Procedure, shortened: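 C57BL6 mice, 6–8 weeks, 20–30 g, four per group, anesthetized with ketamine/xylazine. Right cornea scratched (three 1 mm cuts), 10 μL of 6×10^8 CFU/mL S. aureus ATCC 29213 in PBS applied topically. From day 1, 0.5% drug in PBS (12 mM, pH 7.2) given 4 times at 2 h intervals. Corneas homogenized in 0.9% NaCl/0.25% BSA, diluted, plated in duplicate on TSA, 48 h at 35 °C.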

[19] = tested on: Staphylococcus aureus; assay: Ratio of MIC for Staphylococcus aureus ATCC 29213 after […] passages to MIC for Staphylococcus aureus ATCC 29213; format: functional
Procedure, shortened: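 Serial passage. Initial MIC was determined against S. aureus ATCC29213 by broth microdilution. Bacteria from duplicate tubes at 0.5× MIC were diluted to ~5 × 10^5 CFU/mL for the next MIC round. Each round was incubated at 35 °C for 24 h and the fold increase in MIC recorded. Gatifloxacin and norfloxacin served as comparators. Repeated for 17 passages, biological replicates.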

[20] = tested on: Staphylococcus aureus; assay: Induction of plasma membrane permeability in methicillin-resistant Staphylococcus aureus DM9808R assessed as increase in fluorescence intensity at 12.5 ug/ml measured every 1 sec for 50 mins by SYTOX green dye based fluorimetric assay; format: functional
Procedure, shortened: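 Exponential-phase MRSA DM9808R grown on TSA, washed twice and resuspended in PBS (10 mM, pH 7) to OD600 0.2. Cells were loaded with 0.3 μM SYTOX Green in the dark until fluorescence stabilized. Test samples were then added (final DMF 0.5%). Fluorescence at ex 504/em 523 nm was recorded every 1 s for 50 min. Biological replicates.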

[21] = tested on: Lipid bilayer; assay: Membrane permeabilization activity in DOPE/DOPG large unilamellar liposomes assessed as leakage of calcein at 1:4 to 1:8 compound to lipid ratio by fluorescence assay

Work on `N=C(N)NCCCCC(=O)Nc1cc(C(F)(F)F)cc(NC(=O)c2cc(C(=O)Nc3cc(C(F)(F)F)cc(NC(=O)CCCCNC(=N)N)c3O[C@@H]3CCNC3)ncn2)c1O[C@@H]1CCNC1` [BRILACIDIN] yielded an MIC [1] of 1 µg/mL (≈ 1.07 µM), an MIC [2] of 1 µg/mL (≈ 1.07 µM) and an MIC [3] of 1 µg/mL (≈ 1.07 µM). For the same compound, the MIC [4] was 1 µg/mL (≈ 1.07 µM), the MIC [5] was 1 µg/mL (≈ 1.07 µM) and the MIC [6] was 1 µg/mL (≈ 1.07 µM). For the same compound, the Ratio [7] was 558, the MIC [8] was 1 µg/mL (≈ 1.07 µM) and the MIC [9] was 1 µg/mL (≈ 1.07 µM). The MIC [10] was 1 µg/mL (≈ 1.07 µM), the MIC [11] was 1 µg/mL (≈ 1.07 µM) and the MIC [12] was 1 µg/mL (≈ 1.07 µM). The MIC [13] was 1 µg/mL (≈ 1.07 µM).
With `CCN(CC)CCOc1cc(O)c2c(=O)c(OCCN(CC)CC)c(-c3ccc(OC)cc3)oc2c1CC=C(C)C` the MIC [14] was 50 µg/mL, the MIC [15] was 50 µg/mL and the MIC [16] was > 50 µg/mL. The MIC [17] was > 50 µg/mL.
For `C[C@H]1COc2c(N3CCN(C)CC3)c(F)cc3c(=O)c(C(=O)O)cn1c23`, the Activity [18] was “Active”.
With `COc1ccc(-c2oc3c(CC=C(C)C)c(OCCBr)cc(O)c3c(=O)c2OCCBr)cc1` the MIC [14] was 5 µM, the MIC [15] was 5 µM and the MIC [16] was 5 µM. For the same compound, the MIC [17] was 10 µM.
`CC(C)(C)c1cc(C(C)(C)C)c2[nH]c(C(C)(C)C)c(C[C@H](NC(=O)[C@@H](N)CCCNC(=N)N)C(=O)N[C@@H](CCCNC(=N)N)C(=O)NCCc3ccccc3)c2c1` [LTX-109] showed an MIC [1] of 4 µg/mL (≈ 5.08 µM), an MIC [2] of 4 µg/mL (≈ 5.08 µM) and an MIC [3] of 4 µg/mL (≈ 5.08 µM). It also gave an MIC [4] of 4 µg/mL (≈ 5.08 µM), an MIC [5] of 4 µg/mL (≈ 5.08 µM) and an MIC [6] of 4 µg/mL (≈ 5.08 µM). For the same compound, the Ratio [7] was 44, the MIC [8] was 4 µg/mL (≈ 5.08 µM) and the MIC [9] was 4 µg/mL (≈ 5.08 µM). It also gave an MIC [10] of 4 µg/mL (≈ 5.08 µM), an MIC [11] of 4 µg/mL (≈ 5.08 µM) and an MIC [12] of 4 µg/mL (≈ 5.08 µM). For the same compound, the MIC [13] was 4 µg/mL (≈ 5.08 µM).
For `CCN(CC)CCCCCCCCOc1cc(O)c2c(=O)c(OCCCCCCCCN(CC)CC)c(-c3ccc(OC)cc3)oc2c1CC=C(C)C`, the MIC [14] was > 50 µg/mL, the MIC [15] was > 50 µg/mL and the MIC [16] was > 50 µg/mL. For the same compound, the MIC [17] was > 50 µg/mL.
In the case of `CCN(CC)CCCCOc1cc(O)c2c(=O)c(OCCCCN(CC)CC)c(-c3ccc(OC)cc3)oc2c1CC=C(C)C`, the MIC [14] is reported as 12.5 µg/mL, the MIC [15] is reported as 25 µg/mL and the MIC [16] is reported as 6.25 µg/mL. The MIC [17] was 12.5 µg/mL.
`COc1c(N2CCNC(C)C2)c(F)cc2c(=O)c(C(=O)O)cn(C3CC3)c12` (centres undefined) [GATIFLOXACIN] showed a Ratio [19] of 64.
In the case of `COc1ccc(-c2oc3c(CC=C(C)C)c(OCCCCN(C)C)cc(O)c3c(=O)c2OCCCCN(C)C)cc1`, the MIC [14] is reported as 12.5 µg/mL, the MIC [15] is reported as 25 µg/mL and the MIC [16] is reported as 25 µg/mL. The MIC [17] was 12.5 µg/mL.
For `COC(=O)[C@H](Cc1cnc[nH]1)NC(=O)COc1cc(O)c2c(=O)c(OCC(=O)N[C@@H](Cc3cnc[nH]3)C(=O)OC)c(-c3ccc(OC)cc3)oc2c1CC=C(C)C`, the MIC [14] was > 63.5 µM, the MIC [15] was > 63.5 µM and the MIC [16] was > 63.5 µM. For the same compound, the Activity [20] was “inactive”, the Activity [21] was < 5% and the MIC [17] was > 63.5 µM.
